Reference: ChEMBL document CHEMBL1140739, “Modulation of cellular apoptosis with apoptotic protease-activating factor 1 (Apaf-1) inhibitors” (2008)
Active and inactive are the calls of the source. The calls are words filed in the database; no cut-off is given here. Starred links: 1 amine or outer side, 2 acyl side, 3 side chain; linkers in the order of their positions; H or OH if unused. Non-standard residues stand in square brackets, D forms with d. Residues, ends and D or L forms follow the SMILES beside them. N(2,4-Cl2-phenethyl)Gly = O=C(O)CNCCc1ccc(Cl)cc1Cl; X1 = O=C(CN(CCC(c1ccccc1)c1ccccc1)[*:1])[*:2]

Legend:
SAOS-2 [1] = assay: Antiapoptotic activity against human Saos2 cells assessed as cell recovery at 5 uM after 24 hrs by flow cytometry; format: functional
SAOS-2 [2] = assay: Inhibition of apoptosome activity in human Saos2 cells assessed as inhibition of caspase 3 at 5 uM after 24 hrs by fluorimetric DEVDase assay; format: functional; details: SAOS-2, 24 h
Summary of the method: (§1)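 Apoptosis was induced with doxorubicin in PBS (HeLa 2 µg/mL, 3 × 10⁵ cells/plate; U-2 OS 2.5 µg/mL, 3.5 × 10⁵ cells/plate) or with doxycycline 2 µg/mL (Saos-2, tet-ON Bax, 2 × 10⁵ cells/plate). Compound was added 30 min later at 5 µM, and cells were harvested at 24, 48 or 72 h. Lysis was by PIPES/KCl/EDTA/MgCl₂/DTT buffer with three freeze-thaw cycles. Protein was equalized by BCA, then 20 µM Ac-DEVD-afc was added in PBS with 10% glycerol, 0.1 mM EDTA and 2 mM DTT. Fluorescence was read at 37 °C (ex 400, em 508 nm) as ΔFU/min; mean ± SE, n > 3.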

U-937 [3] = assay: Cytotoxicity against human U937 cells after 24 hrs by MTT assay; format: functional, cell-based
Summary of the method: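 U937 cells in RPMI 1640 with 10% FCS and 2 mM L-glutamine were seeded at 2.5 × 10³ or 4 × 10³ cells/well and settled for 24 h. Filter-sterilized compounds were added at final 1, 5 and 10 µM (polymer conjugate at 20, 50 and 100 µM drug equivalent) for 19 h. MTT was then added for a further 5 h, giving 24 h total exposure. Formazan was dissolved in DMSO and read at 570 nm; mean ± SE, n > 3.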

U2OS [4] = assay: Antiapoptotic activity against human U2OS cells assessed as inhibition of doxorubicin-induced cell death by flow cytometry; format: functional, cell-based
U2OS [5] = assay: Antiapoptotic activity against human U2OS cells assessed as inhibition of doxorubicin-induced cell death after 24 hrs by flow cytometry; format: functional, cell-based
U-937 [6] = assay: Antiapoptotic activity against human U937 cells assessed as inhibition of doxorubicin-induced cell death after 24 hrs by flow cytometry; format: functional, cell-based
HeLa [7] = assay: Antiapoptotic activity against human HeLa cells assessed as inhibition of doxorubicin-induced cell death after 24 hrs by flow cytometry; format: functional, cell-based
A549 = assay: Antiapoptotic activity against human A549 cells assessed as inhibition of doxorubicin-induced cell death after 24 hrs by flow cytometry; format: functional, cell-based
SAOS-2 [8] = assay: Antiapoptotic activity against human Saos2 cells assessed as inhibition of doxycyclin-induced cell death after 24 hrs by flow cytometry; format: functional, cell-based
SAOS-2 [9] = assay: Antiapoptotic activity against human Saos2 cells assessed as inhibition of doxycyclin-induced cell death at 1 uM by flow cytometry; format: functional
SAOS-2 [10] = assay: Inhibition of apoptosome activity in human Saos2 cells assessed as inhibition of caspase 3 after 24 hrs by fluorimetric DEVDase assay; format: functional, cell-based
U2OS [11] = assay: Inhibition of apoptosome activity in human U2OS cells assessed as inhibition of caspase 3 at 5 uM after 48 hrs by fluorimetric DEVDase assay; format: functional; summary of the method: as §1
HeLa [12] = assay: Inhibition of apoptosome activity in human HeLa cells assessed as inhibition of caspase 3 at 5 uM after 48 hrs by fluorimetric DEVDase assay; format: functional; summary of the method: as §1

CCCCN(CC(N)=O)C(=O)C1CC(=O)N(CCc2ccc(Cl)cc2Cl)CC(=O)N1CCC(c1ccccc1)c1ccccc1 (stereo unspecified)
Activity (SAOS-2 [1]): 2% | inhibition at 5 µM (SAOS-2 [2]): 45%

NC(=O)CN(CCc1ccc(F)cc1)C(=O)C1CC(=O)N(CCc2ccc(Cl)cc2Cl)CC(=O)N1CCC(c1ccccc1)c1ccccc1 (stereo unspecified)
Activity (SAOS-2 [1]): 57% | inhibition at 5 µM (SAOS-2 [2]): 34%

NC(=O)CN(CC1CCCO1)C(=O)C1CC(=O)N(CCc2ccc(Cl)cc2Cl)CC(=O)N1CCC(c1ccccc1)c1ccccc1 (stereo unspecified)
Activity (SAOS-2 [1]): 9%

COc1ccccc1CCN(CC(N)=O)C(=O)C1CC(=O)N(CCc2ccc(Cl)cc2Cl)CC(=O)N1CCC(c1ccccc1)c1ccccc1 (stereo unspecified)
Activity (SAOS-2 [1]): 41% | inhibition at 5 µM (SAOS-2 [2]): 1%

CC[C@H](C)[C@H](NC(=O)[C@H](CCCCN)NC(=O)[C@@H](NC(=O)[C@H](CCC(N)=O)NC(=O)[C@@H](N)CCCNC(=N)N)[C@@H](C)CC)C(=O)N[C@@H](Cc1c[nH]c2ccccc12)C(=O)N[C@@H](Cc1ccccc1)C(=O)N[C@@H](CCC(N)=O)C(=O)N[C@@H](CC(N)=O)C(=O)N[C@@H](CCCNC(=N)N)C(=O)N[C@@H](CCCNC(=N)N)C(=O)N[C@@H](CCSC)C(=O)N[C@@H](CCCCN)C(=O)N[C@@H](Cc1c[nH]c2ccccc12)C(=O)N[C@@H](CCCCN)C(=O)N[C@@H](CCCCN)C(=O)NCC(=O)NCC(=O)N(CCc1ccc(Cl)cc1Cl)CC(=O)N(CCC(c1ccccc1)c1ccccc1)CC(=O)N(CCc1ccc(Cl)cc1Cl)CC(N)=O
Activity (U-937 [3]): Toxic

NC(=O)CN(CCc1ccccc1F)C(=O)C1CC(=O)N(CCc2ccc(Cl)cc2Cl)CC(=O)N1CCC(c1ccccc1)c1ccccc1 (stereo unspecified)
Activity (SAOS-2 [1]): 16% | inhibition at 5 µM (SAOS-2 [2]): 51%

CC(=O)NCCN(CC(N)=O)C(=O)C1CC(=O)N(CCc2ccc(Cl)cc2Cl)CC(=O)N1CCC(c1ccccc1)c1ccccc1 (stereo unspecified)
Activity (SAOS-2 [1]): 12% | inhibition at 5 µM (SAOS-2 [2]): 21%

NC(=O)CN(CCc1ccc(Cl)cc1Cl)C(=O)C1CC(=O)N(CCc2ccc(Cl)cc2Cl)CC(=O)N1CCC(c1ccccc1)c1ccccc1 (stereo unspecified)
Activity (U-937 [3]): Not toxic | Activity (U2OS [4]): Active | Activity (U2OS [5]): Active | Activity (U-937 [6]): Active | Activity (HeLa [7]): Active | Activity (A549): Active | Activity (SAOS-2 [8]): Active | inhibition at 1 µM (SAOS-2 [9]): 60% | Activity (SAOS-2 [10]): Active | inhibition at 5 µM (U2OS [11]): 50% | inhibition at 5 µM (HeLa [12]): 60% | Activity (SAOS-2 [1]): 50% | inhibition at 5 µM (SAOS-2 [2]): 53%

NC(=O)CN(CCc1ccc(Cl)cc1)C(=O)C1CC(=O)N(CCc2ccc(Cl)cc2Cl)CC(=O)N1CCC(c1ccccc1)c1ccccc1 (stereo unspecified)
Activity (SAOS-2 [1]): 23% | inhibition at 5 µM (SAOS-2 [2]): 2%

CC(C)C[C@H](NC(=O)[C@H](C)NC(=O)[C@H](CCCCN)NC(=O)[C@@H](NC(=O)[C@@H](N)CS)[C@@H](C)O)C(=O)NCC(=O)N[C@@H](CS)C(=O)NCC(=O)NCC(=O)N[C@@H](Cc1ccc(O)cc1)C(=O)NCC(=O)N[C@@H](CCCNC(=N)N)C(=O)N[C@@H](CCCCN)C(=O)N[C@@H](CCCCN)C(=O)N[C@@H](CCCNC(=N)N)C(=O)N[C@@H](CCCNC(=N)N)C(=O)N[C@@H](CCC(N)=O)C(=O)N[C@@H](CCCNC(=N)N)C(=O)N[C@@H](CCCNC(=N)N)C(=O)N[C@@H](CCCNC(=N)N)C(=O)N(CCc1ccc(Cl)cc1Cl)CC(=O)N(CCC(c1ccccc1)c1ccccc1)CC(=O)N(CCc1ccc(Cl)cc1Cl)CC(N)=O (H-CTKALGCGGYGRKKRRQRRR[N(2,4-Cl2-phenethyl)Gly][X1][N(2,4-Cl2-phenethyl)Gly]-NH2)
Activity (U-937 [3]): Toxic | Activity (U2OS [4]): inactive

NC(=O)CN(C(=O)C1CC(=O)N(CCc2ccc(Cl)cc2Cl)CC(=O)N1CCC(c1ccccc1)c1ccccc1)C1CC1 (stereo unspecified)
Activity (SAOS-2 [1]): 10% | inhibition at 5 µM (SAOS-2 [2]): 16%
